Experimental data taken from ChEMBL document CHEMBL1156065, “Structure-activity relationship study on alpha1 adrenergic receptor antagonists from beer” (Bioorg Med Chem Lett, 2009).

Key:
[1] = target: T1, Alpha-1A adrenergic receptor (Rattus norvegicus, UniProt P43140); assay: Displacement of [3H]prazosin from rat salivary gland alpha1A adrenoceptor
T1 sequence (P43140 whole entry): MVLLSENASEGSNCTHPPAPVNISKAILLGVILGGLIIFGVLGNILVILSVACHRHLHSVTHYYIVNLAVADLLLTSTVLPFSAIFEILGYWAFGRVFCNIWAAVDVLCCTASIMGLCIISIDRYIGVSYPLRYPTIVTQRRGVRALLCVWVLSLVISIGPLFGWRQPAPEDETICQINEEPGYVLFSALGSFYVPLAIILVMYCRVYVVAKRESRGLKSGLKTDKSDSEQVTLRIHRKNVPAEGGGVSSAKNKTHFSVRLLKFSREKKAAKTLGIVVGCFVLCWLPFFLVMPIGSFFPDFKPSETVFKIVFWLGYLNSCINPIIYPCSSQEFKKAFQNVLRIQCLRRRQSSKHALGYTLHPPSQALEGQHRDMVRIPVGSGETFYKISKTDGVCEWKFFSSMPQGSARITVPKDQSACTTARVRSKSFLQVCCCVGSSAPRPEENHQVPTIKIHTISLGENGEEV
Procedure, shortened: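 Rat salivary gland homogenate incubated with test samples and 0.06 nM [3H]-prazosin at 22 °C for 60 min. Stopped by vacuum filtration through glass-fiber filters, washed with 50 mM Tris–HCl, counted by liquid scintillation. Nonspecific binding defined with phentolamine and subtracted from total binding. IC50 taken as the concentration inhibiting specific binding by 50%.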

[2] = target: T1, Alpha-1A adrenergic receptor; assay: Antagonist activity at rat alpha1A adrenoceptor assessed as inhibition of phenylephrine-induced contraction of caudal artery; type: functional, tissue-based
Procedure, shortened: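 Isometric tension at 1 g resting load, equilibrated 30 to 60 min with repeated washes. Contraction induced by submaximal phenylephrine. After the response stabilized, test sample was added at increasing concentrations, up to 15 min per concentration or until the response was stable.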

SMILES	IC50 [1]	IC50 [2]
N=C(N)NCCCCNC(=O)/C=C/c1ccc(O)cc1	57.6 µM	> 100 µM
N=C(N)NCCCCNC(=O)/C=C/c1ccc2c(c1)[C@@H](C(=O)NCCCCNC(=N)N)[C@@H](c1ccc(O)cc1)O2	2.44 µM	17.7 µM
N=C(N)NCCCCNC(=O)/C=C/c1ccc2c(c1)[C@@H](C(=O)NCCCCNC(=N)N)[C@H](c1ccc(O)cc1)O2	0.29 µM	14.3 µM
N=C(N)NCCCCNC(=O)/C=C/c1ccc2c(c1)[C@H](C(=O)NCCCCNC(=N)N)[C@@H](c1ccc(O)cc1)O2 [HORDATINE A]	0.31 µM	19.3 µM

Now from value to molecule:

IC50 [1]	IC50 [2]	SMILES
> 100 µM	> 100 µM	N=C(N)NCCCCNC(=O)[C@H]1c2cc(/C=C/C(=O)O)ccc2O[C@@H]1c1ccc(O)cc1
2.16 µM	42.2 µM	COC(=O)[C@H]1c2cc(/C=C/C(=O)NCCCCNC(=N)N)ccc2O[C@@H]1c1ccc(O)cc1
0.56 µM	9.72 µM	COC(=O)[C@@H]1c2cc(/C=C/C(=O)NCCCCNC(=N)N)ccc2O[C@H]1c1ccc(O)cc1
> 100 µM	> 100 µM	N=C(N)NCCCCNC(=O)[C@@H]1c2cc(/C=C/C(=O)O)ccc2O[C@H]1c1ccc(O)cc1
0.42 µM	4.9 µM	N=C(N)NCCCCNC(=O)/C=C/c1ccc2c(c1)[C@H](C(=O)NCCCCNC(=N)N)[C@H](c1ccc(O)cc1)O2 [APERIDINE]
